Converted amounts (≈) assume the structure as drawn. The source made the active and inactive calls. The calls are words filed in the database; no cut-off is given here.
Legend:
Candida albicans [1] = test: Antimicrobial activity against Candida albicans CAF2-1 assessed as accumulation of dark corpuscles in nucleus at 1 ug/ml after 4 hrs by uranyl acetate/lead citrate staining based transmission electron microscopy; format: functional, organism-based
How it was run: (§1)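 CAF2-1 grown in YNB pH 4.6 at 37 °C for 2 h. Compound (1 mg/mL DMSO stock) then added at 1 or 2 μg/mL. DMSO-treated and untreated controls. Samples taken at 4 and 18 h and pelleted. Prefixed in 3% glutaraldehyde–2% paraformaldehyde in 0.07 M phosphate pH 7, postfixed in 1% OsO4, ethanol-dehydrated and embedded in LR White. 0.08 μm sections stained with uranyl acetate/lead citrate and viewed by TEM.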

Candida albicans [2] = test: Antimicrobial activity against Candida albicans CAF2-1 assessed as punctual disruption of nuclear membrane at 2 ug/ml after 4 hrs by uranyl acetate/lead citrate staining based transmission electron microscopy; format: functional, organism-based; how it was run: as §1
Candida albicans [3] = test: Antimicrobial activity against Candida albicans CAF2-1 assessed as punctual disruption of nuclear membrane at 1 ug/ml after 4 hrs by uranyl acetate/lead citrate staining based transmission electron microscopy; format: functional, organism-based; how it was run: as §1
Candida albicans [4] = test: Antimicrobial activity against Candida albicans CAF2-1 assessed as breakage zones of plasmic membrane at 2 ug/ml after 18 hrs by uranyl acetate/lead citrate staining based transmission electron microscopy; format: functional, organism-based; how it was run: as §1
Candida albicans [5] = test: Antimicrobial activity against Candida albicans CAF2-1 assessed as breakage zones of plasmic membrane at 1 ug/ml after 18 hrs by uranyl acetate/lead citrate staining based transmission electron microscopy; format: functional, organism-based; how it was run: as §1
Candida albicans [6] = test: Antimicrobial activity against Candida albicans CAF2-1 assessed as cytoplasmic content disorganization at 2 ug/ml after 18 hrs by uranyl acetate/lead citrate staining based transmission electron microscopy; format: functional, organism-based; how it was run: as §1
Candida albicans [7] = test: Antimicrobial activity against Candida albicans CAF2-1 assessed as cytoplasmic content disorganization at 1 ug/ml after 18 hrs by uranyl acetate/lead citrate staining based transmission electron microscopy; format: functional, organism-based; how it was run: as §1
Candida albicans [8] = test: Antimicrobial activity against Candida albicans CAF2-1 after 24 hrs by two fold serial dilution method; format: functional; conditions: CAF2-1, 24 h
How it was run: (§2)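 Broth microdilution per EUCAST. Yeasts diluted to 2 × 10^5 cells/mL in YNB with 2% glucose, pH 4.6. Compound stocks 10 mg/mL in DMSO, twofold serial dilutions, 1% DMSO final. Drug-free and sterility controls included. Incubated 24 h at 34 °C. MIC is the lowest concentration giving OD450 ≤50% of the compound-free culture. For S. cerevisiae, YNB was supplemented with Complete Supplement Mixture.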

Nakaseomyces glabratus = test: Antimicrobial activity against Candida glabrata after 24 hrs by two fold serial dilution method; format: functional; how it was run: as §2
Pichia kudriavzevii = test: Antimicrobial activity against Candida krusei ATCC 6258 after 24 hrs by two fold serial dilution method; format: functional; conditions: ATCC 6258, 24 h; how it was run: as §2
Candida tropicalis = test: Antimicrobial activity against Candida tropicalis ATCC 75 after 24 hrs by two fold serial dilution method; format: functional; conditions: ATCC 75, 24 h; how it was run: as §2
Candida parapsilosis = test: Antimicrobial activity against Candida parapsilosis ATCC 22019 after 24 hrs by two fold serial dilution method; format: functional; conditions: Lodderomyces parapsilosis, ATCC 22019, 24 h; how it was run: as §2
Saccharomyces cerevisiae = test: Antimicrobial activity against Saccharomyces cerevisiae BY4741 after 24 hrs by two fold serial dilution method; format: functional; conditions: BY4741, 24 h; how it was run: as §2
Candida albicans [9] = test: Antibiofilm activity against Candida albicans CAF2-1 assessed as reduction in metabolic activity after 48 hrs by XTT assay; format: functional; conditions: CAF2-1, 48 h
Escherichia coli = test: Antimicrobial activity against Escherichia coli; format: functional
Pseudomonas aeruginosa = test: Antimicrobial activity against Pseudomonas aeruginosa; format: functional
Staphylococcus aureus = test: Antimicrobial activity against Staphylococcus aureus; format: functional
HeLa = test: Cytotoxicity against human HeLa cells after 48 hrs by SRB assay; format: cell-based
How it was run: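 Sulforhodamine B assay in HeLa cells (DMEM + 10% FBS, 37 °C, 5% CO2), seeded at 10^4 cells/well. After 24 h, cells were PBS-washed and exposed to twofold dilutions from 100 μg/mL for 48 h. A day-1 plate was fixed as baseline. OD492 growth = (treated d3 − d1)/(DMSO d3 − d1) × 100. IC50 was obtained by dose–response curve fitting.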

[10] = Selectivity index, ratio of IC50 for human HeLa cells to MIC for Candida albicans CAF2-1
How it was run: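 SI = HeLa IC50 (SRB assay, 48 h) divided by the C. albicans CAF2-1 MIC (YNB pH 4.6, 24 h, 34 °C broth microdilution).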

Candida albicans [11] = test: Antimicrobial activity against Candida albicans CAF2-1 assessed as accumulation of dark corpuscles in nucleus at 2 ug/ml after 4 hrs by uranyl acetate/lead citrate staining based transmission electron microscopy; format: functional, organism-based; how it was run: as §1

Row | SMILES | Activity (Candida albicans [1]) | Activity (Candida albicans [2]) | Activity (Candida albicans [3]) | Activity (Candida albicans [4]) | Activity (Candida albicans [5]) | Activity (Candida albicans [6]) | Activity (Candida albicans [7]) | MIC (Candida albicans [8]) [µg/mL] | MIC (Nakaseomyces glabratus) [µg/mL] | MIC (Pichia kudriavzevii) [µg/mL] | MIC (Candida tropicalis) [µg/mL] | MIC (Candida parapsilosis) [µg/mL] | MIC (Saccharomyces cerevisiae) [µg/mL] | MIC (Candida albicans [9]) [µg/mL] | MIC (Escherichia coli) [µg/mL] | MIC (Pseudomonas aeruginosa) [µg/mL] | MIC (Staphylococcus aureus) [µg/mL] | IC50 (HeLa) [µg/mL] | Selectivity Index [10] | Activity (Candida albicans [11])
1 | COc1c(C)n(OC)c2c(c1=O)[C@@H](CCCCCc1ccccc1)CCC2 | Active | Active | Active | Active | Active | Active | Active | 32 (≈ 86.6 µM) | 32 (≈ 86.6 µM) | 32 (≈ 86.6 µM) | 32 (≈ 86.6 µM) | 2 (≈ 5.41 µM) | 16 (≈ 43.3 µM) | 32 (≈ 86.6 µM) | > 32 | > 32 | > 32 | 9.5 (≈ 25.7 µM) | 0.3 | Active
2 | CCCCCCCC[C@@H]1CCCc2c1c(=O)c(OC)c(CO)n2OC |  |  |  |  |  |  |  | 32 (≈ 91 µM) | > 32 | > 32 | > 32 | > 32 | > 32 | 16 (≈ 45.5 µM) | > 32 | > 32 | > 32 | 26.6 (≈ 75.7 µM) | 0.8 | 
3 | CCCCCCCC[C@@H]1CCCc2[nH]c(CO)c(OC)c(=O)c21 |  |  |  |  |  |  |  | 32 (≈ 99.5 µM) | > 32 | 32 (≈ 99.5 µM) | > 32 | > 32 | > 32 | 16 (≈ 49.8 µM) |  |  |  | 24.4 (≈ 75.9 µM) | 0.8 | 
4 | OC(Cn1cncn1)(Cn1cncn1)c1ccc(F)cc1F [FLUCONAZOLE] |  |  |  |  |  |  |  | 0.5 (≈ 1.63 µM) | > 128 | 32 (≈ 104 µM) | 4 (≈ 13.1 µM) | 4 (≈ 13.1 µM) | 16 (≈ 52.2 µM) | > 256 |  |  |  | > 100 | >200 | 
5 | CCCCCCCC[C@@H]1CCCc2[nH]c(C)c(OC)c(=O)c21 |  |  |  |  |  |  |  | 16 (≈ 52.4 µM) | > 32 | 32 (≈ 105 µM) | > 32 | 32 (≈ 105 µM) | > 32 | 32 (≈ 105 µM) | > 32 | > 32 | > 32 | 24.7 (≈ 80.9 µM) | 1.5 | 
6 | CCCCCCCC[C@H]1CCC(=O)c2[nH]c(C)c(OC)c(=O)c21 |  |  |  |  |  |  |  | 32 (≈ 100 µM) | > 32 | 16 (≈ 50.1 µM) | > 32 | 4 (≈ 12.5 µM) | > 32 | 16 (≈ 50.1 µM) | > 32 | > 32 | > 32 | 23.4 (≈ 73.3 µM) | 0.7 | 
7 | COc1c(C)[nH]c2c(c1=O)[C@@H](CCCCCc1ccccc1)CC[C@H]2OC |  |  |  |  |  |  |  | 32 (≈ 86.6 µM) | > 32 | > 32 | > 32 | > 32 | > 32 | 32 (≈ 86.6 µM) | > 32 | > 32 | > 32 | 11.9 (≈ 32.2 µM) | 0.4 | 
8 | CCCCCCCC[C@H]1CCCc2c1c(=O)c(OC)c(C)n2OC |  |  |  |  |  |  |  | 16 (≈ 47.7 µM) | 32 (≈ 95.4 µM) | 16 (≈ 47.7 µM) | 32 (≈ 95.4 µM) | 2 (≈ 5.96 µM) | 16 (≈ 47.7 µM) | 16 (≈ 47.7 µM) | > 32 | > 32 | > 32 | 16.1 (≈ 48 µM) | 1 | 
9 | CCCCCCCC[C@H]1CC[C@@H](OC)c2[nH]c(C)c(OC)c(=O)c21 | Active | Active | Active | Active | Active | Active | Active | 4 (≈ 11.9 µM) | > 32 | > 32 | > 32 | > 32 | > 32 | 8 (≈ 23.8 µM) | > 32 | > 32 | > 32 | 20 (≈ 59.6 µM) | 5 | Active
10 | CCCCCCCCc1ccc(OC)c2[nH]c(C)c(OC)c(=O)c12 |  |  |  |  |  |  |  | 8 (≈ 24.1 µM) | > 32 | > 32 | > 32 | > 32 | > 32 | 16 (≈ 48.3 µM) | > 32 | > 32 | > 32 | 14.4 (≈ 43.4 µM) | 1.8 | 
11 | CC[C@H](C)C[C@H](C)CCCCCCCCC(=O)N[C@H]1C[C@@H](O)[C@@H](NCCN)NC(=O)[C@@H]2[C@@H](O)CCN2C(=O)[C@H]([C@H](O)CCN)NC(=O)[C@H]([C@H](O)[C@@H](O)c2ccc(O)cc2)NC(=O)[C@@H]2C[C@@H](O)CN2C(=O)[C@H]([C@@H](C)O)NC1=O [CASPOFUNGIN] |  |  |  |  |  |  |  | 0.3 (≈ 0.274 µM) | 0.1 (≈ 0.0915 µM) | 0.1 (≈ 0.0915 µM) | 0.5 (≈ 0.457 µM) | 1 (≈ 0.915 µM) | 0.3 (≈ 0.274 µM) | 0.1 (≈ 0.0915 µM) |  |  |  | > 100 | >400 | 
12 | CCCCCCCC[C@H]1CC[C@@H](O)c2[nH]c(C)c(OC)c(=O)c21 |  |  |  |  |  |  |  | 32 (≈ 99.5 µM) | > 32 | 32 (≈ 99.5 µM) | > 32 | > 32 | > 32 | 16 (≈ 49.8 µM) |  |  |  | 50 (≈ 156 µM) | 1.6 | 
